Measured values reported in ChEMBL document CHEMBL4196081, “Synthesis and antimycobacterial activity of 1-(β-d-Ribofuranosyl)-4-coumarinyloxymethyl- / -coumarinyl-1,2,3-triazole” (Eur J Med Chem, 2018).
In brackets after ≈: the same amount, converted by molar mass.

Assays:
[1] = Cytotoxicity against human THP1 cells assessed as cell viability at 37.48 ug/ml after 48 hrs by MTT assay relative to control; assay type: cell-based; conditions: THP-1 cells, read-out: Activity
Summary of the method: (§1)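 THP-1 cells (human monocytic line) seeded at 10^4 per well and adhered with phorbol myristate acetate (20 ng/mL). Then given fresh RPMI with 10% foetal calf serum and 2 mM L-glutamine, plus compound by serial double dilution (4.68–150 µg/mL), with DMSO and no-DMSO controls. Incubated 24 or 48 h at 37 °C, 5% CO2. MTT added for 4 h, formazan dissolved in DMSO, A540 read, percentage survival calculated.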

[2] = Cytotoxicity against human THP1 cells assessed as cell viability at 150 ug/ml after 24 hrs by MTT assay relative to control; assay type: cell-based; conditions: THP-1 cells, read-out: Activity; summary of the method: as §1
[3] = Cytotoxicity against human THP1 cells assessed as cell viability at 75 ug/ml after 24 hrs by MTT assay relative to control; assay type: cell-based; conditions: THP-1 cells, read-out: Activity; summary of the method: as §1
[4] = system: Mycobacterium tuberculosis; experiment: Bactericidal activity against Mycobacterium tuberculosis H37Rv after 4 weeks by MABA; assay type: functional; conditions: 672 h
[5] = Cytotoxicity against human THP1 cells assessed as cell viability at 150 ug/ml after 48 hrs by MTT assay relative to control; assay type: cell-based; conditions: THP-1 cells, read-out: Activity; summary of the method: as §1
[6] = Cytotoxicity against human THP1 cells assessed as cell viability at 18.72 ug/ml after 24 hrs by MTT assay relative to control; assay type: cell-based; conditions: THP-1 cells, read-out: Activity; summary of the method: as §1
[7] = Selectivity index, ratio of IC50 for cytotoxicity against human THP1 cells to MIC for Mycobacterium tuberculosis H37Rv; assay type: toxicity, cell-based; conditions: THP-1 cells, read-out: Selectivity Index
Summary of the method: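 THP-1 cells, 10^4/well, adhered with PMA 20 ng/mL, in RPMI with 10 % FCS and 2 mM L-glutamine; exposed to 4.68–150 µg/mL for 24 and 48 h at 37 °C, 5 % CO2; MTT 4 h, formazan in DMSO, A540. Index = THP-1 IC50 divided by H37Rv MABA MIC.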

[8] = Cytotoxicity against human THP1 cells assessed as cell viability at 75 ug/ml after 48 hrs by MTT assay relative to control; assay type: cell-based; conditions: THP-1 cells, read-out: Activity; summary of the method: as §1
[9] = Cytotoxicity against human THP1 cells assessed as cell viability at 9.36 ug/ml after 24 hrs by MTT assay relative to control; assay type: cell-based; conditions: THP-1 cells, read-out: Activity; summary of the method: as §1
[10] = system: Mycobacterium tuberculosis; experiment: Potency index, ratio of streptomycin MIC to compound MIC for antimycobacterial activity against MDR Mycobacterium tuberculosis isolate 591; assay type: functional
[11] = system: Mycobacterium tuberculosis; experiment: Potency index, ratio of ethambutol MIC to compound MIC for antimycobacterial activity against MDR Mycobacterium tuberculosis isolate 591; assay type: functional
[12] = system: Mycobacterium tuberculosis; experiment: Antimycobacterial activity against MDR Mycobacterium tuberculosis isolate 591 after 15 days by MABA; assay type: functional; conditions: isolate 591, 360 h
Summary of the method: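 MABA in 7H9 medium on MDR clinical isolate 591: filtered single-cell suspension, 1 × 10^6 cells per well with drug dilutions, aerobic 37 °C; 0.02 % resazurin added on day 15, overnight 37 °C. MIC = lowest concentration preventing blue-to-pink change. Triplicate; medium+inoculum and medium-only controls.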

[13] = system: Mycobacterium tuberculosis; experiment: Antimycobacterial activity against Mycobacterium tuberculosis H37Rv after 10 days by MABA; assay type: functional; conditions: 240 h
Summary of the method: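 MABA in 7H9 medium: log-phase culture passed through 8 µm filter, density set by OD600 and McFarland standards, 1 × 10^6 cells per well with drug dilutions; aerobic incubation 37 °C 10 days, then 0.02 % resazurin, overnight 37 °C. MIC = lowest concentration preventing blue-to-pink change. Triplicate; medium+inoculum and medium-only controls.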

[14] = Cytotoxicity against human THP1 cells assessed as cell viability at 4.68 ug/ml after 48 hrs by MTT assay relative to control; assay type: cell-based; conditions: THP-1 cells, read-out: Activity; summary of the method: as §1
[15] = Cytotoxicity against human THP1 cells assessed as cell viability at 37.48 ug/ml after 24 hrs by MTT assay relative to control; assay type: cell-based; conditions: THP-1 cells, read-out: Activity; summary of the method: as §1
[16] = Cytotoxicity against human THP1 cells assessed as cell viability at 4.68 ug/ml after 24 hrs by MTT assay relative to control; assay type: cell-based; conditions: THP-1 cells, read-out: Activity; summary of the method: as §1
[17] = system: Mycobacterium tuberculosis; experiment: Ratio of MBC to MIC for Mycobacterium tuberculosis H37Rv; assay type: functional
[18] = Cytotoxicity against human THP1 cells assessed as cell viability at 18.72 ug/ml after 48 hrs by MTT assay relative to control; assay type: cell-based; conditions: THP-1 cells, read-out: Activity; summary of the method: as §1
[19] = system: Mycobacterium tuberculosis; experiment: Potency index, ratio of rifampicin MIC to compound MIC for antimycobacterial activity against MDR Mycobacterium tuberculosis isolate 591; assay type: functional
[20] = system: Mycobacterium tuberculosis; experiment: Potency index, ratio of isoniazid MIC to compound MIC for antimycobacterial activity against MDR Mycobacterium tuberculosis isolate 591; assay type: functional
THP-1 = experiment: Cytotoxicity against human THP1 cells assessed as growth inhibition after 24 to 48 hrs by MTT assay; assay type: cell-based; summary of the method: as §1
[21] = Cytotoxicity against human THP1 cells assessed as cell viability at 9.36 ug/ml after 48 hrs by MTT assay relative to control; assay type: cell-based; conditions: THP-1 cells, read-out: Activity; summary of the method: as §1

Structure (SMILES) | viability at 48 h, 37.48 ug/ml [1] [%] | viability at 24 h, 150 ug/ml [2] [%] | viability at 24 h, 75 ug/ml [3] [%] | MBC [4] [µM] | viability at 48 h, 150 ug/ml [5] [%] | viability at 24 h, 18.72 ug/ml [6] [%] | selectivity ratio [7] | viability at 48 h, 75 ug/ml [8] [%] | viability at 24 h, 9.36 ug/ml [9] [%] | MIC [12] [µM] | MIC [13] [µM] | viability at 48 h, 4.68 ug/ml [14] [%] | viability at 24 h, 37.48 ug/ml [15] [%] | viability at 24 h, 4.68 ug/ml [16] [%] | Ratio [17] | viability at 48 h, 18.72 ug/ml [18] [%] | IC50 (THP-1) [µM] | viability at 48 h, 9.36 ug/ml [21] [%] | further results
O=c1cc(-c2ccccc2)c2ccc(OCc3cn([C@@H]4O[C@H](CO)[C@@H](O)[C@H]4O)nn3)cc2o1 | 78 | 79 | 88 | 17.7 (≈ 7.99 µg/mL) | 62 | 100 | 75.4 | 70 | 100 | 8.9 (≈ 4.02 µg/mL) | 4.4 (≈ 1.99 µg/mL) | 95 | 94 | 100 | 4 | 84 | > 332 | 93 | Ratio [10]: 7 - 420; Ratio [11]: 7 - 420; Ratio [19]: 7 - 420; Ratio [20]: 7 - 420
O=C(OC[C@H]1O[C@@H](n2cc(COc3ccc4c(-c5ccccc5)cc(=O)oc4c3)nn2)[C@H](OC(=O)c2ccccc2)[C@@H]1OC(=O)c1ccccc1)c1ccccc1 | 74 | 66 | 81 | 10.5 (≈ 8.02 µg/mL) | 64 | 97 | 37.6 | 70 | 100 | 5.2 (≈ 3.97 µg/mL) | 5.2 (≈ 3.97 µg/mL) | 95 | 81 | 100 | 2 | 84 | > 196 | 93 | Ratio [10]: 7 - 420; Ratio [11]: 7 - 420; Ratio [19]: 7 - 420; Ratio [20]: 7 - 420
[H]/N=C(/N)N[C@H]1[C@H](O)[C@@H](O)[C@H](O[C@@H]2O[C@@H](C)[C@](O)(C=O)[C@H]2O[C@@H]2O[C@@H](CO)[C@H](O)[C@@H](O)[C@@H]2NC)[C@@H](N/C(N)=N\[H])[C@@H]1O [STREPTOMYCIN] | 77 | 75 | 80 |  | 55 | 98 | 600 | 69 | 99 | 69 (≈ 40.1 µg/mL) | 0.43 (≈ 0.25 µg/mL) | 90 | 89 | 100 |  | 84 | > 258 | 86 | 
Cc1cc(=O)oc2cc(-c3cn([C@@H]4O[C@H](COC(=O)c5ccccc5)[C@@H](OC(=O)c5ccccc5)[C@H]4OC(=O)c4ccccc4)nn3)c(Cl)cc12 |  |  |  | 25.5 (≈ 18 µg/mL) |  |  |  |  |  | 14.2 (≈ 10 µg/mL) | 14.2 (≈ 10 µg/mL) |  |  |  | 1.8 |  |  |  | 
O=c1ccc2ccc(-c3cn([C@@H]4O[C@H](CO)[C@@H](O)[C@H]4O)nn3)cc2o1 |  |  |  | 46.3 (≈ 16 µg/mL) |  |  |  |  |  | 28.9 (≈ 9.98 µg/mL) | 28.9 (≈ 9.98 µg/mL) |  |  |  | 1.6 |  |  |  | 
Cc1cc(=O)oc2cc(-c3cn([C@@H]4O[C@H](COC(=O)c5ccccc5)[C@@H](OC(=O)c5ccccc5)[C@H]4OC(=O)c4ccccc4)nn3)ccc12 |  |  |  | 26.8 (≈ 18 µg/mL) |  |  |  |  |  | 29.8 (≈ 20 µg/mL) | 11.9 (≈ 7.99 µg/mL) |  |  |  | 2.25 |  |  |  | 
O=C(OC[C@H]1O[C@@H](n2cc(COc3ccc4ccc(=O)oc4c3)nn2)[C@H](OC(=O)c2ccccc2)[C@@H]1OC(=O)c1ccccc1)c1ccccc1 |  |  |  | 26.2 (≈ 18 µg/mL) |  |  |  |  |  | 14.5 (≈ 9.97 µg/mL) | 11.6 (≈ 7.98 µg/mL) |  |  |  | 2.25 |  |  |  | 
CC[C@@H](CO)NCCN[C@@H](CC)CO [ETHAMBUTOL] |  |  |  |  |  |  |  |  |  | 73.4 (≈ 15 µg/mL) | 9.7 (≈ 1.98 µg/mL) |  |  |  |  |  |  |  | 
O=c1cc(-c2ccccc2)c2ccc(-c3cn([C@@H]4O[C@H](CO)[C@@H](O)[C@H]4O)nn3)cc2o1 | 70 | 65 | 68 | 28.5 (≈ 12 µg/mL) | 62 | 84 | 25 | 63 | 94 | 18.9 (≈ 7.96 µg/mL) | 14.2 (≈ 5.98 µg/mL) | 96 | 70 | 100 | 2 | 83 | > 355 | 94 | 
